Measurements published in ChEMBL document CHEMBL3745626, “Synthesis of β-boswellic acid derivatives as cytotoxic and apoptotic agents” (Bioorg Med Chem Lett, 2016).
Activity calls are given as the source filed them. No cut-off for these calls is given here.

Key:
A549 [1] = test: Anticancer activity against human A549 cells assessed as growth inhibition at 100 uM after 24 hrs by sulforhodamine B assay; format: functional; conditions: A549, 24 h
[2] = Anticancer activity against human PC3 cells assessed as growth inhibition at 100 uM after 24 hrs by sulforhodamine B assay; format: functional; conditions: PC-3, 24 h
[3] = Anticancer activity against human HCT116 cells assessed as growth inhibition at 100 uM after 24 hrs by sulforhodamine B assay; format: functional; conditions: HCT-116, 24 h
[4] = Anticancer activity against human HT1080 cells assessed as growth inhibition at 100 uM after 24 hrs by sulforhodamine B assay; format: functional; conditions: HT-1080, 24 h
[5] = Anticancer activity against human HCT116 cells assessed as growth inhibition after 24 hrs by sulforhodamine B assay; format: functional, cell-based; conditions: HCT-116, 24 h
Method in brief: (§1)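 SRB assay on human cancer cell lines over a range of concentrations; inhibitory values calculated from concentration–response data, mean ± SD of three experiments.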

T47D = test: Anticancer activity against human T47D cells assessed as growth inhibition after 24 hrs by sulforhodamine B assay; format: functional, cell-based; method in brief: as §1
A549 [6] = test: Anticancer activity against human A549 cells assessed as growth inhibition after 24 hrs by sulforhodamine B assay; format: functional, cell-based; conditions: A549, 24 h; method in brief: as §1
[7] = Anticancer activity against human PC3 cells assessed as growth inhibition after 24 hrs by sulforhodamine B assay; format: functional, cell-based; conditions: PC-3, 24 h; method in brief: as §1
[8] = Cytotoxicity against human FR2 cells assessed as growth inhibition after 24 hrs by sulforhodamine B assay; format: cell-based; conditions: FR2, 24 h
HCT-116 [9] = test: Induction of apoptosis in human HCT116 cells assessed as increase in apoptotic body formation after 48 hrs by DAPI staining based fluorescence microscopy; format: functional, cell-based
Method in brief: (§2)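 HCT-116 cells exposed to 1, 2.5 and 5 μM for 48 h, nuclei stained with DAPI and examined by fluorescence microscopy for chromatin condensation and apoptotic bodies; untreated and paclitaxel controls.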

HCT-116 [10] = test: Induction of apoptosis in human HCT116 cells assessed as PARP cleavage at 50 nM after 48 hrs by Western blot analysis; format: functional, cell-based
HCT-116 [11] = test: Anticancer activity against human HCT116 cells assessed as inhibition of colony formation at 1 to 5 uM after 48 hrs by clonogenic assay; format: functional, cell-based
Method in brief: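 HCT-116 cells treated at 1, 2.5 and 5 μM, then reseeded at suitable dilution (500 cells for untreated control) in six-well plates to form colonies over 1-3 weeks; survival fraction expressed relative to untreated control; paclitaxel positive control.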

HCT-116 [12] = test: Induction of apoptosis in human HCT116 cells assessed as chromatin condensation after 48 hrs by DAPI staining based fluorescence microscopy; format: functional, cell-based; method in brief: as §2
HCT-116 [13] = test: Induction of apoptosis in human HCT116 cells assessed as loss of mitochondrial membrane potential after 48 hrs by rhodamine 123 staining based confocal microscopy; format: functional, cell-based
Method in brief: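 Rhodamine-123 staining of HCT-116 cells treated at 1, 2.5 and 5 μM; mitochondrial fluorescence intensity read by laser scanning confocal microscopy; paclitaxel (50 nM) positive control; mean ± SD.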

HCT-116 [14] = test: Induction of apoptosis in human HCT116 cells assessed as PARP cleavage at 1 to 5 uM after 48 hrs by Western blot analysis; format: functional, cell-based
Method in brief: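 HCT-116 cells incubated 48 h at 1, 2.5 and 5 μM; intact and cleaved PARP-1 detected by western blot, β-actin loading control; paclitaxel positive control.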

HCT-116 [15] = test: Induction of ROS generation in human HCT116 cells after 48 hrs by 2',7'-dichlorofluorescien diacetate staining based fluorescence microscopy; format: functional, cell-based
Method in brief: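 HCT-116 cells exposed 48 h at 1 and 2.5 μM, loaded with DCFDA; DCF fluorescence measured by imaging and spectrofluorometry; H2O2 positive control.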

| SMILES | inhibition at 100 µM (A549 [1]) | inhibition at 100 µM [2] | inhibition at 100 µM [3] | inhibition at 100 µM [4] | also measured |
| --- | --- | --- | --- | --- | --- |
| COC(=O)[C@@]1(C)C(=O)/C(=C/c2ccc(C)cc2)C[C@]2(C)[C@H]3CC=C4[C@@H]5[C@@H](C)[C@H](C)CC[C@]5(C)CC[C@@]4(C)[C@]3(C)CC[C@@H]12 | 28% | 11% | 20% | 26% | – |
| COC(=O)[C@@]1(C)C(=O)/C(=C/c2ccc(Cl)cc2Cl)C[C@]2(C)[C@H]3CC=C4[C@@H]5[C@@H](C)[C@H](C)CC[C@]5(C)CC[C@@]4(C)[C@]3(C)CC[C@@H]12 | 97% | 79% | 49% | 100% | IC50 [5]: > 100 µM; IC50 (T47D): > 100 µM; IC50 (A549 [6]): 56.1 µM; IC50 [7]: 69.5 µM; IC50 [8]: > 100 µM |
| COC(=O)[C@@]1(C)C(=O)/C(=C/c2cccs2)C[C@]2(C)[C@H]3CC=C4[C@@H]5[C@@H](C)[C@H](C)CC[C@]5(C)CC[C@@]4(C)[C@]3(C)CC[C@@H]12 | 42% | 19% | 40% | 37% | – |
| CC(=O)O[C@H]1C(=O)[C@@]2(C)[C@H]([C@H](OC(=O)c3ccccc3)[C@]3(O)C[C@H](OC(=O)[C@H](O)[C@@H](NC(=O)c4ccccc4)c4ccccc4)C(C)=C1C3(C)C)[C@]1(OC(C)=O)CO[C@@H]1C[C@@H]2O | – | – | – | – | Activity (HCT-116 [9]): Active; Activity (HCT-116 [10]): Active |
| COC(=O)[C@@]1(C)C(=O)/C(=C/c2cc(OC)cc(OC)c2)C[C@]2(C)[C@H]3CC=C4[C@@H]5[C@@H](C)[C@H](C)CC[C@]5(C)CC[C@@]4(C)[C@]3(C)CC[C@@H]12 | 55% | 41% | 21% | 17% | – |
| COC(=O)[C@@]1(C)C(=O)/C(=C/c2ccccc2F)C[C@]2(C)[C@H]3CC=C4[C@@H]5[C@@H](C)[C@H](C)CC[C@]5(C)CC[C@@]4(C)[C@]3(C)CC[C@@H]12 | 47% | 44% | 0% | 23% | – |
| COC(=O)[C@@]1(C)C(=O)/C(=C/c2cccc([N+](=O)[O-])c2)C[C@]2(C)[C@H]3CC=C4[C@@H]5[C@@H](C)[C@H](C)CC[C@]5(C)CC[C@@]4(C)[C@]3(C)CC[C@@H]12 | 0% | 10% | 6% | 13% | – |
| COC(=O)[C@@]1(C)C(=O)/C(=C/c2ccc(Cl)cc2)C[C@]2(C)[C@H]3CC=C4[C@@H]5[C@@H](C)[C@H](C)CC[C@]5(C)CC[C@@]4(C)[C@]3(C)CC[C@@H]12 | 7% | 10% | 0% | 6% | – |
| COC(=O)[C@@]1(C)C(=O)/C(=C/c2ccncc2)C[C@]2(C)[C@H]3CC=C4[C@@H]5[C@@H](C)[C@H](C)CC[C@]5(C)CC[C@@]4(C)[C@]3(C)CC[C@@H]12 | 99% | 100% | 100% | 95% | IC50 [5]: 1.84 µM; IC50 (T47D): 1.26 µM; IC50 (A549 [6]): 2.13 µM; IC50 [7]: 1.96 µM; IC50 [8]: 21.4 µM; inhibition (HCT-116 [11]): Dose-dependent effect; Activity (HCT-116 [9]): Dose-dependent effect; Activity (HCT-116 [12]): Dose-dependent effect; Activity (HCT-116 [13]): Dose-dependent effect; Activity (HCT-116 [14]): Active; Activity (HCT-116 [15]): Dose-dependent effect |
| COC(=O)[C@@]1(C)C(=O)/C(=C/c2c(Cl)cccc2Cl)C[C@]2(C)[C@H]3CC=C4[C@@H]5[C@@H](C)[C@H](C)CC[C@]5(C)CC[C@@]4(C)[C@]3(C)CC[C@@H]12 | 74% | 24% | 57% | 99% | – |
| COC(=O)[C@@]1(C)C(=O)/C(=C/c2ccccc2[N+](=O)[O-])C[C@]2(C)[C@H]3CC=C4[C@@H]5[C@@H](C)[C@H](C)CC[C@]5(C)CC[C@@]4(C)[C@]3(C)CC[C@@H]12 | 42% | 11% | 21% | 100% | – |
